Only some compounds are listed: those with a hit (about 1.7% of all), similar ones and a draw of the others.
Scp1 inh = Scp-1 (human) phosphatase inhibition; Recombinant Scp1, phosphopeptide, malachite green phosphate absorbance; inhibition, % at 20 µM; hit rate 0.88% among 340,000;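 active = inhibition above about 50% at 20 µM, limit read from the data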;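 note: plate controls were DMSO wells with enzyme for no effect and wells lacking enzyme for full effect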
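Times: enzyme reaction 45 min at room temperature, colour 5 min, stabilisation 30 min. Material: SCP-1 catalytic fragment, aa 76-261. Medium: Acidic Tris acetate buffer with magnesium and detergent. Signal: colorimetric free-phosphate detection, absorbance 630 nm. Read-out basis: % inhibition of SCP-1 phosphate liberation. Reagent: Phosphorylated 17-residue peptide substrate.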
SUMO1 PPI mod = alters human SUMO1 binding to SIM partners | P63165 | SUMO1 binding to a labelled peptide, TR-FRET, 1 h | inhibition, % at 20 µM | hit rate 0.33% among 360,000 | AID 602429; in the data active = inhibition above about 37%
STEP block = blocks human striatal-enriched tyrosine phosphatase; hit rate 0.25% among 360,000; P54829; inhibition, % at 20 µM; recombinant STEP, OMFP fluorogenic substrate, fluorescence;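 active = inhibition at 20 µM, scaled per plate between control wells, above about 37%, limit read from the data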;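 note: 0% = DMSO with enzyme and substrate and 100% = substrate only without enzyme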
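Assay system: isolated STEP enzyme / Timing: 20 min at room temperature, dark / Doses: 20 µM, 1% DMSO / Technique: fluorescence intensity, excitation 480 nm, emission 540 nm / Reagent: fluorogenic phosphatase substrate OMFP at 25 µM final / Measure: percent inhibition scaled to no-enzyme and uninhibited-enzyme controls, plate-pattern corrected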
LMPTP inh = LMPTP (human) inhibition; recombinant LMPTP-A, OMFP fluorogenic substrate, fluorescence intensity; AID 651560; inhibition, % at 20 µM; hit rate 0.22% among 360,000;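 active = compounds that cut the enzyme signal by at least half of the control window in the single-dose screen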;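 note: plate controls were DMSO wells with enzyme plus substrate for no effect and substrate without enzyme for full effect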
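Assay system: LMPTP-A, protein tyrosine phosphatase of low molecular weight / Medium: pH 6.0 Bis-Tris buffer with DTT and Triton X-100 / Schedule: 50 min enzyme reaction at room temperature, protected from light / Measured by: endpoint fluorescence intensity from OMFP dephosphorylation / Read-out basis: % inhibition relative to no-enzyme and uninhibited control wells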
DNMT1 inh = inhibitors of human DNMT1 | inhibition (reported as % activation of signal), % at 10 µM | DNMT1 molecular beacon, Hinp1I cleavage, fluorescence | hit rate 0.83% among 360,000; in the data active = inhibition above about 50%
Target sequence (P26358 504-1616 limits assumed): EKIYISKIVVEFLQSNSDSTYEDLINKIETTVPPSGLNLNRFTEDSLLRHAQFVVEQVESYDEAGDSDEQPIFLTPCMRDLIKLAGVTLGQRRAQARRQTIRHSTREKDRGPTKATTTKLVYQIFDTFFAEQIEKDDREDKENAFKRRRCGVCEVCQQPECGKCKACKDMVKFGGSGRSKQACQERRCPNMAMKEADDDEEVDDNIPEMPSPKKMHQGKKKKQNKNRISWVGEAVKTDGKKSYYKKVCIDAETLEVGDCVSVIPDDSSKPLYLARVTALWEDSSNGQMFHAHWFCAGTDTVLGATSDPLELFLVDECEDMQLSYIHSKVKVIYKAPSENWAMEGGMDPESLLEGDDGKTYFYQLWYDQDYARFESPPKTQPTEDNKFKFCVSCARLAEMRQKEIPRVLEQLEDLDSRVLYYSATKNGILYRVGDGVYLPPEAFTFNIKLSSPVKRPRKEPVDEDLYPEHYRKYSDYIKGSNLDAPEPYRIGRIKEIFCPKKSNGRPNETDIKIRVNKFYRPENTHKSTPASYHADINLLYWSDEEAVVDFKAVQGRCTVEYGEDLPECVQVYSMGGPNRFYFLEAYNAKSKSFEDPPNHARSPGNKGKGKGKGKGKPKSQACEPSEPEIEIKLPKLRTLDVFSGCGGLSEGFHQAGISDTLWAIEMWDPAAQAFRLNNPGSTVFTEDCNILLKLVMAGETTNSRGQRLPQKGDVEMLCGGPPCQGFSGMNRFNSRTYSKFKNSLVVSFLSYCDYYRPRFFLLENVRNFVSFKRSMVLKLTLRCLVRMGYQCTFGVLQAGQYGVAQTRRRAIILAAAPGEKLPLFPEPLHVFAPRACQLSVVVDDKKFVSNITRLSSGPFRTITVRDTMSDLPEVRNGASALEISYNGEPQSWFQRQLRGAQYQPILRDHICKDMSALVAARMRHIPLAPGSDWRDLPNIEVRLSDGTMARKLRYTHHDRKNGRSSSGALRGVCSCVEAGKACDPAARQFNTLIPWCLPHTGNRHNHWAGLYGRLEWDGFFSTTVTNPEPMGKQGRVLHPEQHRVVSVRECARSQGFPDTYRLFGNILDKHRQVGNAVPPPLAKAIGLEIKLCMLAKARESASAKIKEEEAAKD
DNMT1 inh conf = DNMT1 inhibition confirmation, single concentration | shares compounds with DNMT1 inh | DNMT1 molecular beacon HinP1I cleavage, fluorescence | inhibition, % at 10 µM | hit rate 8% among 2,300 | AID 602385;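 active = average inhibition of at least 30% in the single-concentration confirmation test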
DNMT1 interf = shows spectral interference in the DNMT1 beacon assay | DNMT1 molecular beacon spectral interference counterscreen, fluorescence 485/520 | hit rate 1% among 2,300 | AID 602387 | activation (fluorescence interference), % at 10 µM | shares compounds with DNMT1 inh;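 active = activation of at least 30% at 10 µM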;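 note: DNMT1 catalytic domain with a HinP1I cleavage step and a FAM/dabcyl DNA beacon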
Starred values were filed as active, the others as inactive.

For O=C1NC(=O)C2(N1)C(=O)c1cccc3cccc2c13 (configuration not stated) the results were SUMO1 PPI mod -16.5, STEP block -0.7, LMPTP inh -2.8, DNMT1 inh 92.1*, DNMT1 inh conf 49.3* and DNMT1 interf 69.6*.
For COc1ccc(NC(=S)Nc2ccc3nc(C)c(C)nc3c2)cc1 the results were Scp1 inh -2.2, SUMO1 PPI mod -5.6, STEP block -1.1, LMPTP inh 2.2 and DNMT1 inh -1.6.
For CCN(CC)CCCn1c2c(c(SCC(=O)Nc3cc(C)on3)nc1=O)CCC2 the results were Scp1 inh -1.1, SUMO1 PPI mod 0.1, STEP block -1.8, LMPTP inh 0.4 and DNMT1 inh 2.3.
Screening CCOc1ccc(NC(=S)Nc2ccc3nsnc3c2)cc1 returned Scp1 inh -5.2, SUMO1 PPI mod 50.0*, STEP block 8.2, LMPTP inh 7.9, DNMT1 inh 85.1*, DNMT1 inh conf -0.6 and DNMT1 interf -1.5.
Screening CCc1ccc(NC(=O)CNS(=O)(=O)c2c(C)noc2C)cc1 returned Scp1 inh -13.9, SUMO1 PPI mod 10.4, STEP block -1.1, LMPTP inh 0.8, DNMT1 inh 68.5*, DNMT1 inh conf 2.8 and DNMT1 interf 0.8.
For CCOc1nc(NC(=O)NC(=O)c2ccccc2)nc(-c2ccccc2)n1 the results were Scp1 inh 1.1, SUMO1 PPI mod 2.6, STEP block -9.7, LMPTP inh 0.0, DNMT1 inh 73.5*, DNMT1 inh conf 0.1 and DNMT1 interf -5.0.
CC(=O)c1c(C)[nH]c(C(=O)CSc2ncnc3sc(-c4ccccc4)cc23)c1C was read as Scp1 inh -3.9, SUMO1 PPI mod -1.1, STEP block 1.0, LMPTP inh 1.2, DNMT1 inh 53.0*, DNMT1 inh conf -0.3 and DNMT1 interf 1.3.
`Cc1oc(-c2ccccc2)nc1CS(=O)CC(=O)NC1CCCC1` (configuration not stated) gave Scp1 inh -1.2, SUMO1 PPI mod 1.2, STEP block 3.8, LMPTP inh -1.1 and DNMT1 inh -0.2.
For COc1ccc(NC(=O)CN2C(=O)S/C(=C/c3cccn3-c3ccc(C(=O)O)cc3)C2=O)cc1 the results were SUMO1 PPI mod 13.7, STEP block 86.1*, LMPTP inh 77.3*, DNMT1 inh 77.8*, DNMT1 inh conf 12.3 and DNMT1 interf -1.5.
For Cc1ccc(C(=O)Nc2cccc(-c3cnc4ccccc4n3)c2)cc1 the results were Scp1 inh -9.0, SUMO1 PPI mod -3.2, STEP block -0.6, LMPTP inh -1.1 and DNMT1 inh 8.9.
`C=C(C)Cn1c2ccc(NC(=O)CCc3cccnc3)cc2c(=O)n1C` gave SUMO1 PPI mod 4.4, STEP block 1.9, LMPTP inh -0.4 and DNMT1 inh -1.5.
For CCOC(=O)Nc1sc(C)nc1-c1ccccc1 the results were Scp1 inh 0.2, SUMO1 PPI mod -2.3, STEP block 3.0, LMPTP inh -1.6 and DNMT1 inh 2.0.
Cc1ccc(F)cc1C(=O)N1CCCCC1c1cc(C(=O)NCc2ccccc2)no1 (configuration not stated) was read as SUMO1 PPI mod 2.5, STEP block -1.3, LMPTP inh -2.5 and DNMT1 inh 1.8.
COc1ccc(N(CC(=O)NCc2ccco2)S(=O)(=O)c2ccc(C)cc2)cc1OC was read as Scp1 inh 2.6, SUMO1 PPI mod 4.6, STEP block -0.2, LMPTP inh 0.3 and DNMT1 inh 1.9.
CCOc1cccc(C=NNc2ccc(S(=O)(=O)Nc3ccccc3C(=O)O)cc2[N+](=O)[O-])c1O was read as Scp1 inh -6.7, SUMO1 PPI mod -1.3, STEP block 3.0, LMPTP inh 1.1 and DNMT1 inh -7.7.
Screening Cc1ccc(C(=O)Nc2nc(-c3ccc([N+](=O)[O-])cc3)cs2)o1 returned Scp1 inh -10.1, SUMO1 PPI mod -8.2, STEP block -2.6, LMPTP inh 11.2, DNMT1 inh 51.4*, DNMT1 inh conf 4.5 and DNMT1 interf 1.6.
`CC(=O)c1ccc(OC2(C)CCN(Cc3cc4ccccc4[nH]3)C2)cc1` (configuration not stated) gave SUMO1 PPI mod 3.8, STEP block 0.8, LMPTP inh 25.8, DNMT1 inh 91.0*, DNMT1 inh conf 2.2 and DNMT1 interf 4.5.
`CCn1c(/C=C/c2c(C)n(CC)c3ccccc23)nc2ccccc2c1=O` gave Scp1 inh -7.6, SUMO1 PPI mod -0.9, STEP block -1.6, LMPTP inh -0.3 and DNMT1 inh 3.0.
For CC1(C(=O)NS(=O)(=O)c2ccccc2Cl)CCN1C(=O)Cc1ccc(Cl)cc1Cl (configuration not stated) the results were SUMO1 PPI mod 3.1, STEP block 1.6, LMPTP inh -0.3 and DNMT1 inh -0.1.
Screening COc1ccc2c(CC(=O)OCC(=O)Nc3cccc(C)c3)coc2c1 returned Scp1 inh 4.7, SUMO1 PPI mod 3.4, STEP block -0.4, LMPTP inh 1.9, DNMT1 inh 50.3*, DNMT1 inh conf 10.7 and DNMT1 interf 5.0.
COC(=O)c1c(C(=O)OC)c(C)n(Cc2ccco2)c1C was read as Scp1 inh 2.6, SUMO1 PPI mod 3.8, STEP block -7.8, LMPTP inh -1.2 and DNMT1 inh 1.5.
O=C(N/N=C/c1cc(Cl)ccc1O)c1ccc(Br)cc1 was read as Scp1 inh 98.2*, SUMO1 PPI mod 4.9, STEP block 91.1*, LMPTP inh 71.8*, DNMT1 inh 81.3*, DNMT1 inh conf 9.2 and DNMT1 interf 3.7.
`Cc1ccc(Nc2nc(=O)c3cc([N+](=O)[O-])ccc3s2)cc1` gave Scp1 inh 29.2, SUMO1 PPI mod -20.4, STEP block 4.1, LMPTP inh 14.1, DNMT1 inh 59.0*, DNMT1 inh conf 0.8 and DNMT1 interf -3.8.
`COC(=O)c1c(NC(=O)COC(=O)c2ccccc2O)sc2c1CCCCC2` gave Scp1 inh -5.0, SUMO1 PPI mod 4.2, STEP block 1.5, LMPTP inh -0.6 and DNMT1 inh 14.6.
`COc1ccc(Cc2nc3ccc(C(=O)NCCSC)cc3o2)cc1` gave Scp1 inh -7.0, SUMO1 PPI mod 2.0, STEP block 1.3, LMPTP inh -0.4, DNMT1 inh 54.8*, DNMT1 inh conf 1.5 and DNMT1 interf 4.6.
CCCCN(CC)CCNc1c(NC2CCN(C(=O)OCC)CC2)c(=O)c1=O was read as Scp1 inh -9.8, SUMO1 PPI mod 7.4, STEP block -0.8, LMPTP inh -1.9, DNMT1 inh 66.1*, DNMT1 inh conf 0.8 and DNMT1 interf 4.9.

Assay outcomes (PubChem)
